Measured values as given in the RNAGym collection of RNA variant scans (doi:10.1126/science.aae0568).
Fewer inactive variants are shown than the library holds.

B1: tRNA (parent)
chain: GUUCCGUUGGCGUAAUGGUAACGCGUCUCCCUCCUAAGGAGAAGACUGCGGGUUCGAGUCCCGUACGGAACG

Variants of: B1
Test: yeast fitness relative to wild type (ratio to wild type); higher = fitter; tRNA-Arg(CCU), competitive growth, 37 C, YPD
In short: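 Variants of the tRNA-Arg(CCU) gene, chemically synthesised with a 3% per-site mutation rate at 69 sites, were placed at the native genomic locus in Saccharomyces cerevisiae. The pooled strains were competed in YPD at 37°C for 24 hours in six parallel replicates. Gene amplicons from the start population and from each end population were read by 100-nucleotide paired-end sequencing. Darwinian fitness relative to wild type came from changes in genotype frequencies; genotypes needed ≥ 100 starting reads, and estimates < 0.5 were set to 0.5.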

| Variant | yeast fitness |
| --- | --- |
| GUUCCGUUGGAGUAAUGGUGACGCGUCUCCCUCCUAAGGAGAAGACUGCGGGUUCGAGGCCCGUACGGAACG [C11A A20G U59G] | ≤ 0.5 |
| GUUCCGUUGGAGUAAUGGUUACGCGUCUCCCUCCUAAGGAGAAGACUGCGGGUUCGAGUCCCGUACGGAACG [C11A A20U] | 0.681 |
| GUUCCGUUGGAGUAAUGGUUACGCGUUUCCCUCCUAAGGAGAAGACCGCAGGUUCGAGUCCCGUACGGAACG [C11A A20U C27U U47C G50A] | 0.618 |
| GUUCCGUUGGAGUAAUGGUUACGCGUCUUCCUGCUAAGGAGAAGACUGCGGGUUCGAGUCCAGUACGGAUCG [C11A A20U C29U C33G C62A A70U] | ≤ 0.5 |
| GUUCCGUUGGAGUAAUGGUUACGCGUCUCGCUCCUAAGGAGAAGCCUACGGGUUCGAGUCCCGUACGGAACG [C11A A20U C30G A45C G48A] | ≤ 0.5 |
| GUUCCGUUGGAGUAAUGGUUACGCGUCUCCCUUUUAAGGAGAAGACUACGGGUUCGAGUCCCGUAUGGAACG [C11A A20U C33U C34U G48A C66U] | 0.557 |
| GUUCCGUUGGAGUAAUGGUUACGCGUCUCCCUCCUAAGGAGAAGACUGCGGGUUCGAGUCUCGUACGGAACG [C11A A20U C61U] | 0.558 |
| GUUCCGUUGGAGUAAUGGUUACGCGUCACCCUCCUAAGGAGAAGACUGCGGGUUCGAGUGCCGUACGGAACG [C11A A20U U28A C60G] | 0.521 |
| GUUCCGUUGGAGUAAUGGUUACGCGUCUCCCCCCUAAGGAGAAGACUGCGGGUUCGAGUCCCGUACGGAACG [C11A A20U U32C] | 0.733 |
| GUUCCGUUGGAGUAAUGGUUACGCGUCUCCCCCCUAAGGAGAAGACUGCGGGUUCGAGUCCCGUACGCAACG [C11A A20U U32C G68C] | ≤ 0.5 |
| GUUCCGUUGGAGUAAUGGUUACGCGUCUCCCUCCUAAGGAGAAGACCGCGGGUUCGAGUCCCGUACGGAACG [C11A A20U U47C] | ≤ 0.5 |
| GUUCCGUUGGAGUAAUGGUACCGCGUCUCCCUCCUAAGGAGAAGACUGCGGGUUCGAGUCCCGUACGGAACG [C11A A21C] | 0.557 |
| GUUCCGUUGGAGUAAUGGUACCGCGUCUCCCUCCUACGGCGAAGACUGCGGGUUCGAGUCCCGUACGGCACG [C11A A21C A37C A40C A69C] | ≤ 0.5 |
| GUUCCGUUGGAGUAAUGGUACCGCGUCUCUCUCCUAAGGAGAAGACUGCGGGUUCGAGUCCCGUACGGAACG [C11A A21C C30U] | 0.678 |
| GUUCCGUUGGAGUAAUGGUACCGCGUCUCCAUCCUAAGGAGAAGACUGCGGGUUCGAGUCCCGUACGGAACG [C11A A21C C31A] | 0.567 |
| GUUCCGUUGGAGUAAUGGUACCGCGUCUCCAUCCUAAGGAGAAGACUGCGGGUUGGAGUCCCGUACGGAACG [C11A A21C C31A C55G] | ≤ 0.5 |
| GUUCCGUUGGAGUAAUGGUACCGCGUCUCCAUCCUAAGGAGAAGACUGCGGGUUCGAGUCCUGUACGGAACG [C11A A21C C31A C62U] | ≤ 0.5 |
| GUUCCGUUGGAGUAAUGGUACCGCGUCUCCAUCCUAAGGAGAAGACUGCGGGUUCGAAUCCCGUACGGAACG [C11A A21C C31A G58A] | ≤ 0.5 |
| GUUCCGUUGGAGUAAUGGUACCGCGUCUCCCUCAUAAGGAGAAGACUGCGGGUUCGUGUCACGUACGGAACG [C11A A21C C34A A57U C61A] | 0.539 |

| Variant | yeast fitness |
| --- | --- |
| GUUCCGUUGGAGUAAUGGUACCGCGUCUCCCUCCUAAGGAGAAGACUGCGGGUUUGAGUCCCGUACGGAACG [C11A A21C C55U] | ≤ 0.5 |
| GUUCCGUUGGAGUAAUGGUACCGCGUCUCCCUCCUAAGCAGAAGACUGCGGGUUCGAGUCCCGUACGGAACG [C11A A21C G39C] | ≤ 0.5 |
| GUUCCGUUGGAGUAAUGGUACCGCGUCUCCCUCCUAAGGAGAAGACUGCGCGUUCGAGGCCCGUACGGAACG [C11A A21C G51C U59G] | ≤ 0.5 |
| GUUCCGUUGGAGUAAUGGUACCGCGGCUCCCUCCUAAGGAGAAGACUGCGGGUUCGAGUCCCGUGCGGCACG [C11A A21C U26G A65G A69C] | 0.525 |
| GUUCCGUUGGAGUAAUGGUACCGCGGCUCCCUCCUAAGGAGAAGACUGCGGGUUCGAGUCCCGUACGGCACG [C11A A21C U26G A69C] | ≤ 0.5 |
| GUUCCGUUGGAGUAAUGGUACCGCGUCUCCCUCCUAAGGAGAAGACUGCGGGUUCGAGUCCCGAACGGAACG [C11A A21C U64A] | 0.688 |
| GUUCCGUUGGAGUAAUGGUAGCGCGUCUCCCUCUUAGGGAGAAGACUGCGGCUUCGUGUCCCGUACGGUACG [C11A A21G C34U A37G G52C A57U A69U] | ≤ 0.5 |
| GUUCCGUUGGAGUAAUGGUAGCGCGUCUCCCUCUUAGGGAGAAGACUGCGGGUUCGAAUCCCGUACGGAACG [C11A A21G C34U A37G G58A] | ≤ 0.5 |
| GUUCCGUUGGAGUAAUGGUAGCGCGUCUCCCUCUUAGGGAGAAGACCGCGGGUUCGGGUCCUGUACGGAACG [C11A A21G C34U A37G U47C A57G C62U] | ≤ 0.5 |
| GUUCCGUUGGAGUAAUGGUAUCGCGUCUCCCUCCUAAGGAGAAGACUGCGGGUUCGAGUCCCGUACGGAACG [C11A A21U] | 0.606 |
| GUUCCGUUGGAGUAAUGGUAUCGCGUCUCCCUCCUAAGGAGAUGACUGCGGGUUCGAGUCCCGUACGGAACG [C11A A21U A43U] | ≤ 0.5 |
| GUUCCGUUGGAGUAAUGGUAUCGCGUCUCCCUCCUAAGGAGAUGACUGCGGGUUCGGGUCCCGUACGGAACG [C11A A21U A43U A57G] | ≤ 0.5 |
| GUUCCGUUGGAGUAAUGGUAUCGCGUCUCCCUCCUAAGGAGAUGACUGCGGGUUCGACUACCGUAUGGAACG [C11A A21U A43U G58C C60A C66U] | 0.563 |
| GUUCCGUUGGAGUAAUGGUAUCGCGUAUCCCUCCGAAGGAGAAGACUGCGGGUUCGAGUCCCGUACGGAACG [C11A A21U C27A U35G] | ≤ 0.5 |
| GUUCCGUUGGAGUAAUGGUAUCGCGUCUCACUCCUAAGGAGAAGUCUGUGGGUUUGAGUCCCGUACGGAACG [C11A A21U C30A A45U C49U C55U] | ≤ 0.5 |
| GUUCCGUUGGAGUAAUGGUAUCGCGUCUCCCUCCUAAGGAGAAGACUGAGGGUUCGAGUCCCGUACGGAACG [C11A A21U C49A] | ≤ 0.5 |
| GUUCCGUUGGAGUAAUGGUAUCGCGUCUCCCUCCUAAGGAAAAGACUGCGGGUUCGAGUCCCGUACGGAACG [C11A A21U G41A] | ≤ 0.5 |
| GUUCCGUUGGAGUAAUGGUAUCGCGUCUCCCUCCUAAGGAAAAGACUGCGGGUUCGAAUCCCGUGCGGAACG [C11A A21U G41A G58A A65G] | ≤ 0.5 |
